SR-BI DiI inh = mouse SR-BI HDL lipid transfer inhibition | Q61009 | 320,000 tested, 0.96% active | ldlA[mSR-BI] CHO cells, DiI-HDL uptake fluorescence, 3 h | inhibition, % at 12.5 µM;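 active means mean replicate inhibition of at least 70% and a set share of replicates each scoring 70 or more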;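 further: 0% = median of neutral control wells and 100% = median of positive control wells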
Target sequence (Q61009 whole entry, looked up): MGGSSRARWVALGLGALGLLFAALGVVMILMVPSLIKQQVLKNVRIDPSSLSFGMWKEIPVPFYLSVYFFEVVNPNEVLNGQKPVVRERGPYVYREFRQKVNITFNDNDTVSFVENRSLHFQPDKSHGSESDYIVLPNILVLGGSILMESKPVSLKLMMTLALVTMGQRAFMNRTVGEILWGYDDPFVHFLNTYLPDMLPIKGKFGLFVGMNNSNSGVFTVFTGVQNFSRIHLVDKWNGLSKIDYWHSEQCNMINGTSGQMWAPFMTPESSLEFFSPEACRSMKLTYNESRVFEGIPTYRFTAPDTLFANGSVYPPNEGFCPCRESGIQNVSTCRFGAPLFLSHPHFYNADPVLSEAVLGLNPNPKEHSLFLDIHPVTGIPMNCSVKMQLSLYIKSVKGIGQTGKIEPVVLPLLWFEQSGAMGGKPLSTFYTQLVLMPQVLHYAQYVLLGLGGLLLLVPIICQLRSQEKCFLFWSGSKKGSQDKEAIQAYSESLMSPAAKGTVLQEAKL
CAL PDZ FP-1 = blocks peptide binding to human CAL PDZ domain; purified CAL PDZ, TMR-peptide fluorescence polarization, 1 h; Q9HD26; inhibition, % at 20 µM; 330,000 tested, 0.02% active; AID 504414;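 active means highest replicate inhibition of at least 40%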;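 further: plate controls were DMSO neutral control wells for no effect and unlabeled competitor peptide control wells for full effect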
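Material – purified CerCALP PDZ construct · Detection – FP readout, S and P plane fluorescence · Measure – percent inhibition from loss of millipolarization · Controls – unlabelled peptide for full inhibition, DMSO wells as neutral · Probe or stimulus – TMR-labelled reporter peptide T*-PRC34 bound in PDZ groove · Times – 1 h at RT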
ATG4B inhibitor = ATG4B (human) cysteine protease inhibition; Q9Y4P1; ATG4B cleavage of LC3-PLA2, NBD-HPC fluorescence, 1 h; inhibition, % at 8.33 µM; 340,000 tested, 0.51% active; in the data active means inhibition above about 40%
SR-BI DiI-HDL act = enhances SR-BI lipid uptake from DiI-HDL. CHO ldlA[mSR-BI] cells, DiI-HDL uptake fluorescence, 3 h; 100 = double the neutral-control signal. activation, % at 12.5 µM. 320,000 tested, 0.096% active. AID 504775;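 active means mean replicate activation of at least 60% and every replicate at or above 60%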;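 further: 0% = median plate neutral-control signal and 100% = twice that signal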
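system = CHO ldlA[mSR-BI] cells, LDL receptor-null, SR-BI overexpressing | medium = Ham's F12 with 0.5% BSA, HEPES 25 mM, pH 7.4 | probe or stimulus = DiI-HDL 10 µg/mL | compound dosing = single-point compound dose | incubation = compound exposure 3 h, 37 °C | technique = DiI fluorescence, bottom read | read-out = cell-associated DiI fluorescence as measure of HDL uptake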
CAL PDZ FP-2 = blocks peptide binding to the human CAL PDZ domain. purified CAL PDZ, TMR-peptide fluorescence polarization, 1 h. inhibition, % at 24.9 µM. 300,000 tested, 0.92% active;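 active means mean inhibition of at least 30% with at least half of replicates also reaching 30%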;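 further: 0% = DMSO neutral control and 100% = excess unlabeled competitor peptide PRC23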
* hit, by the source's call. Sampled rows, rich in hits. Any-hit rate of the full collection: about 2.3%.

CC/C(=N/NC(=O)c1ccccc1O)c1c(C)[nH]n(-c2ccccc2)c1=O was read as SR-BI DiI inh 137*, CAL PDZ FP-1 1, ATG4B inhibitor 2, SR-BI DiI-HDL act -137 and CAL PDZ FP-2 -2.
`C/C(=N\NC(=O)c1ccc(CN2CCOCC2)cc1)c1ccc([N+](=O)[O-])cc1` gave SR-BI DiI inh 71*, CAL PDZ FP-1 -3, ATG4B inhibitor -10, SR-BI DiI-HDL act -71 and CAL PDZ FP-2 -5.
O=C(CSc1nnc(-c2ccc(O)cc2)o1)Nc1ccccc1 was read as SR-BI DiI inh 17, CAL PDZ FP-1 -2, ATG4B inhibitor 7, SR-BI DiI-HDL act -17 and CAL PDZ FP-2 62*.
CC(C)(C)c1ccc(C(=O)NC(=S)Nc2ccc(N3CCOCC3)cc2)cc1 was read as SR-BI DiI inh 24, CAL PDZ FP-1 1, ATG4B inhibitor -1, SR-BI DiI-HDL act -24 and CAL PDZ FP-2 33*.
O=C(O)C1CC=CCC1C(=O)Nc1ccccc1 (configuration not stated) was read as SR-BI DiI inh -18, CAL PDZ FP-1 -1, ATG4B inhibitor -7, SR-BI DiI-HDL act 18 and CAL PDZ FP-2 1.
For COC(=O)CNC(=O)CN1C(=O)NC2(CCCc3ccccc32)C1=O (configuration not stated) the results were SR-BI DiI inh 4, CAL PDZ FP-1 0, ATG4B inhibitor -10, SR-BI DiI-HDL act -4 and CAL PDZ FP-2 39*.
Cc1ccc(S(=O)(=O)N2CCCCC2)cc1C(=O)OCC(=O)N1c2ccccc2NC(=O)C1(C)C was read as SR-BI DiI inh 66, CAL PDZ FP-1 -1, ATG4B inhibitor -8, SR-BI DiI-HDL act -66 and CAL PDZ FP-2 1.
Cc1ccsc1C(=O)OCc1nc2ccsc2c(=O)[nH]1 was read as SR-BI DiI inh -13, CAL PDZ FP-1 0, ATG4B inhibitor -14, SR-BI DiI-HDL act 13 and CAL PDZ FP-2 3.
For CN1CCN(CC(O)(c2ccc(Cl)cc2)c2ccc(Cl)cc2)CC1 the results were SR-BI DiI inh -6, CAL PDZ FP-1 -1, ATG4B inhibitor -9, SR-BI DiI-HDL act 6 and CAL PDZ FP-2 -1.
`CC(=O)c1c(C)[nH]c(C(=O)OCc2cccc(Cl)c2)c1C` gave SR-BI DiI inh 71*, CAL PDZ FP-1 -1, ATG4B inhibitor 1, SR-BI DiI-HDL act -71 and CAL PDZ FP-2 2.
For O=C(CN(Cc1ccccc1)S(=O)(=O)c1ccc(F)cc1)NCCC1=CCCCC1 the results were SR-BI DiI inh -1, CAL PDZ FP-1 25, ATG4B inhibitor -2, SR-BI DiI-HDL act 1 and CAL PDZ FP-2 73*.
For CCCN(C(=O)c1ccc(N(C)S(=O)(=O)c2ccc(C)cc2)cc1)C1CCS(=O)(=O)C1 (configuration not stated) the results were SR-BI DiI inh 7, CAL PDZ FP-1 -3, ATG4B inhibitor -5, SR-BI DiI-HDL act -7 and CAL PDZ FP-2 -7.
`CCN(CC)c1ccc(C(=O)OCC(=O)Nc2cc(C)on2)cc1` gave SR-BI DiI inh -18, CAL PDZ FP-1 1, ATG4B inhibitor -5, SR-BI DiI-HDL act 18 and CAL PDZ FP-2 -1.
Screening Cc1cccc2sc(NNC(=O)c3ccc(S(=O)(=O)N4CCc5ccccc5C4)cc3)nc12 returned SR-BI DiI inh 125*, CAL PDZ FP-1 1, ATG4B inhibitor -3, SR-BI DiI-HDL act -125 and CAL PDZ FP-2 2.
For O=c1[nH]c2nc(Cl)nc(Cl)c2[nH]1 the results were SR-BI DiI inh -23, CAL PDZ FP-1 -1, ATG4B inhibitor -11, SR-BI DiI-HDL act 23 and CAL PDZ FP-2 81*.
O=[N+]([O-])c1ccc(C(O)CN=Cc2ccc(O)cc2O)cc1 (configuration not stated) was read as SR-BI DiI inh -17, CAL PDZ FP-1 -3, ATG4B inhibitor -5, SR-BI DiI-HDL act 17 and CAL PDZ FP-2 -1.
COc1ccc(-c2nc(N)n(C(=O)c3ccco3)n2)cc1 was read as SR-BI DiI inh 22, ATG4B inhibitor -7, SR-BI DiI-HDL act -22 and CAL PDZ FP-2 77*.
`CC(C)(C)c1ccc(C(=O)NCc2nnc(SCC(=O)NCc3ccco3)o2)cc1` gave SR-BI DiI inh -1, CAL PDZ FP-1 9, ATG4B inhibitor -9, SR-BI DiI-HDL act 1 and CAL PDZ FP-2 -2.
Screening COc1ccccc1-n1ccnc1SCC(=O)NC1CCCC1 returned SR-BI DiI inh 12, CAL PDZ FP-1 -2, ATG4B inhibitor 4, SR-BI DiI-HDL act -12 and CAL PDZ FP-2 -4.
Cc1cccc(NC(=O)CSc2nnc(CNC(=O)c3ccc(S(=O)(=O)N(C)C)cc3)n2-c2cccc(C)c2)c1 was read as SR-BI DiI inh 85*, CAL PDZ FP-1 -3, ATG4B inhibitor -19, SR-BI DiI-HDL act -85 and CAL PDZ FP-2 -2.
CCOc1ccc(C2=NNC(c3cccs3)=Nc3ccc(OC)cc32)cc1OCC was read as SR-BI DiI inh 10, ATG4B inhibitor 36, SR-BI DiI-HDL act -10 and CAL PDZ FP-2 1.
Screening COc1cc(N2CCC(O)CC2)ccc1Nc1nnc(Cl)c(Nc2ccccc2S(C)(=O)=O)n1 returned SR-BI DiI inh 18, CAL PDZ FP-1 0, ATG4B inhibitor -9, SR-BI DiI-HDL act -18 and CAL PDZ FP-2 0.
Screening O=C(N/N=C/c1ccc(Cl)cc1)c1ccc2c(c1)OCO2 returned SR-BI DiI inh -5, CAL PDZ FP-1 -1, ATG4B inhibitor 0, SR-BI DiI-HDL act 5 and CAL PDZ FP-2 -5.
Cc1cccc(OCC(=O)Nc2cc(S(=O)(=O)N3CCOCC3)ccc2N2CCCC2)c1C was read as SR-BI DiI inh 5, CAL PDZ FP-1 -3, ATG4B inhibitor -6, SR-BI DiI-HDL act -5 and CAL PDZ FP-2 4.
C[C@H](CO)N1C[C@H](C)[C@@H](CN(C)C(=O)Nc2ccc(C(F)(F)F)cc2)Oc2c(NC(=O)CCC(F)(F)F)cccc2C1=O was read as SR-BI DiI inh 76*, CAL PDZ FP-1 -1, ATG4B inhibitor -6, SR-BI DiI-HDL act -76 and CAL PDZ FP-2 -1.
`COc1cc2c(cc1NC(=O)Nc1ccccc1)oc1ccccc12` gave SR-BI DiI inh 89*, CAL PDZ FP-1 -1, ATG4B inhibitor 20, SR-BI DiI-HDL act -89 and CAL PDZ FP-2 -3.
For CCOc1ccc(N(C(C)C(=O)N/N=C(\C)c2cccc(NC(=O)c3ccccc3)c2)S(C)(=O)=O)cc1 (configuration not stated) the results were SR-BI DiI inh 78*, CAL PDZ FP-1 -2, ATG4B inhibitor -4 and SR-BI DiI-HDL act -78.
CS(=O)(=O)N(Cc1ccc(Cl)cc1)c1ccc(C(=O)N2CCN(c3ccccc3)CC2)cc1 was read as SR-BI DiI inh 39, CAL PDZ FP-1 0, ATG4B inhibitor 9, SR-BI DiI-HDL act -39 and CAL PDZ FP-2 0.
N#C/C(=C/c1cn[nH]c1-c1ccc(Br)cc1)C(=O)O was read as SR-BI DiI inh -27, CAL PDZ FP-1 -2, ATG4B inhibitor -11, SR-BI DiI-HDL act 27 and CAL PDZ FP-2 33*.
Screening COc1ccc(N2CC(O)=C(c3nc(-c4ccc(Cl)cc4)cs3)C2=N)cc1 returned SR-BI DiI inh 44, CAL PDZ FP-1 -1, ATG4B inhibitor -1, SR-BI DiI-HDL act -44 and CAL PDZ FP-2 3.
`O=S(=O)(c1ccccc1)c1cnc(-c2ccccc2)nc1N1CCCC1` gave SR-BI DiI inh 85*, CAL PDZ FP-1 -2, ATG4B inhibitor -4, SR-BI DiI-HDL act -85 and CAL PDZ FP-2 -3.
Oc1ccccc1-c1nc(NC2CCCC2)c2ccccc2n1 was read as SR-BI DiI inh 82*, CAL PDZ FP-1 -1, ATG4B inhibitor 2, SR-BI DiI-HDL act -82 and CAL PDZ FP-2 -1.

Assay outcomes as filed in PubChem.
